Fewer inactive variants are shown than the library holds.
B1: tRNA (parent)
chain: GUUCCGUUGGCGUAAUGGUAACGCGUCUCCCUCCUAAGGAGAAGACUGCGGGUUCGAGUCCCGUACGGAACG

Variants of: B1
Assay: yeast fitness relative to wild type (ratio to wild type); higher = fitter; tRNA-Arg(CCU), competitive growth, 37 C, YPD
Summary of the method: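 Variants of the tRNA-Arg(CCU) gene, chemically synthesised with a 3% per-site mutation rate at 69 sites, were placed at the native genomic locus in Saccharomyces cerevisiae. The pooled strains were competed in YPD at 37°C for 24 hours in six parallel replicates. Gene amplicons from the start population and from each end population were read by 100-nucleotide paired-end sequencing. Darwinian fitness relative to wild type came from changes in genotype frequencies; genotypes needed ≥ 100 starting reads, and estimates < 0.5 were set to 0.5.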

**Q.** For GUUCCGUUGGCGUAAUAGUAACGGGUGUCCCUCCUAAGGAGAAGACUGCGGGUUCGAGCCCCGUACGGUACG [G17A C24G C27G U59C A69U], which yeast fitness is on record?
**A.** ≤ 0.5

**Q.** For GUUCCGUUGGCGUAAUAGUAACGCGUCUUCCUUCUAAGGAGAAGACUGCGGGUUCGAGUGCCGUGCGGAACG [G17A C29U C33U C60G A65G], which yeast fitness is on record?
**A.** ≤ 0.5

**Q.** Which yeast fitness does the source give for GUUCCGUUGGCGUAAUAGUAACGGGUGUCCCUCCUAAGGAGAAGACUGCGGGUUCGAGUCCCGUACAGAACG [G17A C24G C27G G67A] here?
**A.** 0.583

**Q.** Which yeast fitness does the source give for GUUCCGUUGGCGUAAUAGUAACGUGUCUCUCUCCUAAGGAGAAGAAUGCGGGUUCGAGUCCCGUACGGAACG [G17A C24U C30U C46A] here?
**A.** ≤ 0.5

**Q.** For GUUCCGUUGGCGUAAUAGUAACGCGUCUCCUUCCCAAGGAGAAGACUGCGGGUUCGAGUCCGGUACGGAACG [G17A C31U U35C C62G], which yeast fitness is on record?
**A.** ≤ 0.5

**Q.** Which yeast fitness does the source give for GUUCCGUUGGCGUAAUAGUAACGCGUCUCUCUCCUAAGGAGAAGACUGCGGGUUCGAGUCCCGUACGGAACG [G17A C30U] here?
**A.** 0.82

**Q.** With GUUCCGUUGGCGUAAUAGUAACGCGUGUGCCUCCUAAGGAGAGGACUGCGGGUUCGAGUCCCGUACGGAACG [G17A C27G C29G A43G] as the variant, how does the yeast fitness read?
**A.** 0.561

**Q.** With GUUCCGUUGGCGUAAUAGUAACGCGUUUCCCUCCCAAGGAGAAGACUGCGGGUUCGAGUCGCGUACGGAACG [G17A C27U U35C C61G] as the variant, how does the yeast fitness read?
**A.** ≤ 0.5

**Q.** Which yeast fitness does the source give for GUUCCGUUGGCGUAAUAGUAACGGGUCUGCCUCCUAUGGAGAAGACUGCGGGUUCGAGUCCCGUACGGAACG [G17A C24G C29G A37U] here?
**A.** ≤ 0.5

**Q.** For GUUCCGUUGGCGUAAUAGUAACGCGUCUCGCUCCUAAGGAGAAGGCUGCGGGUUCGAGUCCCGUACGGAACG [G17A C30G A45G], which yeast fitness is on record?
**A.** 0.584

**Q.** With GUUCCGUUGGCGUAAUAGUAACGCGUGUCCCUCCUCAGGAGAAGACUGCGGGUACGAGUCCCGUACGGAACG [G17A C27G A36C U54A] as the variant, how does the yeast fitness read?
**A.** 0.555

**Q.** For GUUCCGUUGGCGUAAUAGUAACGCGUGUCCCUCCUAAGCAGAAGACUGCGGGUUCGAGUCCCGUACGGAACG [G17A C27G G39C], which yeast fitness is on record?
**A.** ≤ 0.5

**Q.** With GUUCCGUUGGCGUAAUAGUAACGCGUCUCUCUCCUAAGGAGAAGACUGUGGGUUCGAGUCCCGUAUGGCACG [G17A C30U C49U C66U A69C] as the variant, how does the yeast fitness read?
**A.** ≤ 0.5

**Q.** With GUUCCGUUGGCGUAAUAGUAACGCGUCUCCCUCUUAAGGAGAAGACUGCGGGUUCGUGUCCCGCACGGAACG [G17A C34U A57U U64C] as the variant, how does the yeast fitness read?
**A.** ≤ 0.5

**Q.** Which yeast fitness does the source give for GUUCCGUUGGCGUAAUAGUAACGCGUCUCCUUCCCAAGGAGAAGACUGCGGGUUCGGGUCCUGUACGGAACG [G17A C31U U35C A57G C62U] here?
**A.** ≤ 0.5

**Q.** For GUUCCGUUGGCGUAAUAGUAACGCGUCUCCCUCUUAAGGAGAAGACUGCGGGUUCGAGUCCCGUACGGAACG [G17A C34U], which yeast fitness is on record?
**A.** 0.573

**Q.** Which yeast fitness does the source give for GUUCCGUUGGCGUAAUAGUAACGCGUCUCCCUCAUAAGGAGAAGACUGCGGGUUCGAGUCCCGUACGGAACG [G17A C34A] here?
**A.** 0.595

**Q.** For GUUCCGUUGGCGUAAUAGUAACGCGUCUCCCUCCUAAGGAGAAGACUGCGGGUUCGAGUGCCGUACAGAACG [G17A C60G G67A], which yeast fitness is on record?
**A.** ≤ 0.5

**Q.** For GUUCCGUUGGCGUAAUAGUAACGCGUCUCCCUCUUAAGGAGAAGACUGCGGGUUGGAGUCCCGUACGGAACG [G17A C34U C55G], which yeast fitness is on record?
**A.** 0.508

**Q.** For GUUCCGUUGGCGUAAUAGUAACGCGUCUCCUUCCUAAGGAGAAGACUGGGGGUUCGAGUCCCGUACGGAACG [G17A C31U C49G], which yeast fitness is on record?
**A.** ≤ 0.5

**Q.** For GUUCCGUUGGCGUAAUAGUAACGCGUCUCCCUCCUAAGGAGAAGACUGAGGCUUCAAGUCCCGUACGGGACG [G17A C49A G52C G56A A69G], which yeast fitness is on record?
**A.** ≤ 0.5

**Q.** With GUUCCGUUGGCGUAAUAGUAACGUGUCUCCCUCCUAAGGAGAAGAUUGCGGGUUCGAGUACCGUACGGAACG [G17A C24U C46U C60A] as the variant, how does the yeast fitness read?
**A.** ≤ 0.5

**Q.** Which yeast fitness does the source give for GUUCCGUUGGCGUAAUAGUAACGCGUCUGCCUCCUAAGGAGAGGACUGCGGGUUCGAGUCCCGUACGCAACG [G17A C29G A43G G68C] here?
**A.** ≤ 0.5

**Q.** For GUUCCGUUGGCGUAAUAGUAACGCGUCUCCCUCGUAAGGAGAAGACUGCGGGUUCGAGUCCCGUACUGAACG [G17A C34G G67U], which yeast fitness is on record?
**A.** ≤ 0.5

**Q.** Which yeast fitness does the source give for GUUCCGUUGGCGUAAUAGUAACGCGUGUCCAUCCUAAGGAGAAGACUGCGGGUUCGAGUCCCGUACGGAACG [G17A C27G C31A] here?
**A.** ≤ 0.5

**Q.** With GUUCCGUUGGCGUAAUAGUAACGCGUCUUCCUCCUAAGGAGAAGACUGCGGGUUCGGGCCCCGUACGGAACG [G17A C29U A57G U59C] as the variant, how does the yeast fitness read?
**A.** ≤ 0.5

**Q.** For GUUCCGUUGGCGUAAUAGUAACGCGUCUCCCUCCUAAGGAGAAGACUGCGGGUUCGAGUCACAUACGGAACG [G17A C61A G63A], which yeast fitness is on record?
**A.** 0.66

**Q.** With GUUCCGUUGGCGUAAUAGUAACGCGUCUCCCUCAUAAGGAGAAGACUGCGGGUUCGAGUCCCGUACGGACCG [G17A C34A A70C] as the variant, how does the yeast fitness read?
**A.** 0.631

**Q.** With GUUCCGUUGGCGUAAUAGUAACGCGUCUCUCUCCUCAGGAGACGACUGCGGGUUCGAGUCCCGUACGGAACG [G17A C30U A36C A43C] as the variant, how does the yeast fitness read?
**A.** ≤ 0.5

**Q.** Which yeast fitness does the source give for GUUCCGUUGGCGUAAUAGUAACGCGUCUCUCUCCUAAGGAGAAGACUGCGGGUUCGAGUCCCCUCCGGAACG [G17A C30U G63C A65C] here?
**A.** 0.529

**Q.** For GUUCCGUUGGCGUAAUAGUAACGCGUCUCCUUCCUAAGGAGAAGACUGCGGGUUCGAGUCCCGUAAGGAACG [G17A C31U C66A], which yeast fitness is on record?
**A.** ≤ 0.5

**Q.** For GUUCCGUUGGCGUAAUAGUAACGCGUCUACCUCCUAAGGAGAAGACUGCGGGUUCGAGUCCCGUACCGUACG [G17A C29A G67C A69U], which yeast fitness is on record?
**A.** ≤ 0.5

**Q.** For GUUCCGUUGGCGUAAUAGUAACGCGUCUCCCUCCUAAGGAGAAGACUGCGGGUUCGAGUCUCGUACGGAACG [G17A C61U], which yeast fitness is on record?
**A.** 0.924

**Q.** For GUUCCGUUGGCGUAAUAGUAACGCGUCUCCCUACUUAGGAAAAGACUACGGGUUCGAGUCCCGUACGGAACG [G17A C33A A36U G41A G48A], which yeast fitness is on record?
**A.** ≤ 0.5

**Q.** With GUUCCGUUGGCGUAAUAGUAACGCGUCUCCCUCUUAAAGAGAAGACUGCGGGUUCGAGUCCCGUACGGAACG [G17A C34U G38A] as the variant, how does the yeast fitness read?
**A.** 0.581

**Q.** With GUUCCGUUGGCGUAAUAGUAACGCGUCUCCCUCAUAAGGAGAAGACUGCGGGUUCGAGUCCCGUAAGGAACG [G17A C34A C66A] as the variant, how does the yeast fitness read?
**A.** ≤ 0.5

**Q.** For GUUCCGUUGGCGUAAUAGUAACGCGUCUCGCUCCUAAGGCGGAGACUGCGGGUUCGAGUCCCGUACGGAACG [G17A C30G A40C A42G], which yeast fitness is on record?
**A.** ≤ 0.5

**Q.** Which yeast fitness does the source give for GUUCCGUUGGCGUAAUAGUAACGCGUCUCCCUCUUAAGGAGUAGACUGCGCGUUCGAGUCCCGUAUGGAACG [G17A C34U A42U G51C C66U] here?
**A.** ≤ 0.5

From the RNAGym collection of RNA variant scans (doi:10.1126/science.aae0568)
